Data published in ChEMBL document CHEMBL4118107, “Synthesis and Biological Evaluation of ( E)-4-Hydroxy-3-methylbut-2-enyl Phosphate (HMBP) Aryloxy Triester Phosphoramidate Prodrugs as Activators of Vγ9/Vδ2 T-Cell Immune Responses” (J Med Chem, 2018).
Calls of active or inactive are those of the source. No cut-off for these calls is given here.

Key:
[1] = target: T1, Butyrophilin subfamily 3 member A1 (Homo sapiens, UniProt O00481); assay: Binding affinity to butyrophilin 3A1 in human Vgamma9/Vdelta2 T-cells assessed as activation of Vgamma9/Vdelta2 T-cells by upregulation of CD69 and CD25 after 18 hrs
In short: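 Healthy-donor PBMC incubated 18 h with medium or titrated compound (up to 100 μM). TCR Vγ9+/Vδ2+ cells were gated and scored by flow cytometry for surface CD69 and CD25 upregulation versus medium control.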

Homo sapiens = species: Homo sapiens; assay: Upregulation of CD69/CD25 levels in human CD8-positive T cells expressing alpha-beta TCR; type: functional, cell-based
In short: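 Healthy-donor human PBMC incubated 18 h with medium or compound (range up to 100 μM). CD3+ CD8+ αβ T cells were gated and analysed by flow cytometry for cell-surface CD69 and CD25 upregulation.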

[2] = target: T1, Butyrophilin subfamily 3 member A1; assay: Binding affinity to butyrophilin 3A1 in human Vgamma9/Vdelta2 T-cells assessed as activation of Vgamma9/Vdelta2 T-cell-mediated lysis of human T24 cells preincubated for 4 hrs followed by compound washout measured after 18 hrs
In short: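 T24 urinary bladder carcinoma cells (target) pulsed 4 h with 10 nM prodrug, medium, or 10 μM zoledronate. They were then cocultured 18 h with in vitro expanded Vγ9/Vδ2 T cells (effector) across target/effector ratios. Specific killing was scored by amine-reactive dead cell marker staining. Summary is at 1:10 target/effector, mean ± SD, n = 2, with one-way ANOVA.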
Target sequence in this assay (O00481 30-513 limits assumed): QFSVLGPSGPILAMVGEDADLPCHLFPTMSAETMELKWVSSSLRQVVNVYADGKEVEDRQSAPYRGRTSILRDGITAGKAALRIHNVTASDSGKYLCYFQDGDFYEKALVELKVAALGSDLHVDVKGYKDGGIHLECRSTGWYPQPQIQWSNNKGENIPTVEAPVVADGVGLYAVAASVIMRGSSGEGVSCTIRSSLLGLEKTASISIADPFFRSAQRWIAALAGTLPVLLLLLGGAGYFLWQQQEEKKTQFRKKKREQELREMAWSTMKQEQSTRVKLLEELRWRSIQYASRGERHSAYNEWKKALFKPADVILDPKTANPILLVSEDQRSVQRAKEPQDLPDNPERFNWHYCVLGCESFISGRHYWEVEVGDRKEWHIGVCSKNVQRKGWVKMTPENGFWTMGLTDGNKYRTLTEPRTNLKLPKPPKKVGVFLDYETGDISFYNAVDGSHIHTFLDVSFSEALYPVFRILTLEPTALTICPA

[3] = target: T1, Butyrophilin subfamily 3 member A1; assay: Potency index, ratio of zoledronate EC50 to test compound EC50 for binding affinity to butyrophilin 3A1 in human Vgamma9/Vdelta2 T-cells assessed as activation of Vgamma9/Vdelta2 T-cells by upregulation of CD69 and CD25
Target sequence in this assay (O00481 30-513 limits assumed): as above

[4] = target: T1, Butyrophilin subfamily 3 member A1; assay: Ratio of ED50 for binding affinity to butyrophilin 3A1 in human Vgamma9/Vdelta2 T-cells for Vgamma9/Vdelta2 T-cell-mediated lysis of human T24 cells to EC50 for binding affinity to butyrophilin 3A1 for activation of Vgamma9/Vdelta2 T-cells
Target sequence in this assay (O00481 30-513 limits assumed): as above

[5] = target: T1, Butyrophilin subfamily 3 member A1; assay: Binding affinity to butyrophilin 3A1 in human Vgamma9/Vdelta2 T-cells assessed as activation of Vgamma9/Vdelta2 T-cells by measuring levels of CD69 and CD25 at 0.1 uM after 18 hrs relative to control
In short: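 Healthy-donor PBMC incubated 18 h with medium or titrated compound (up to 100 μM). TCR Vγ9+/Vδ2+ cells were gated and scored by flow cytometry for surface CD69 and CD25 upregulation versus medium control. EC50 was taken from titration curves, n = 4–5 donors.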
Target sequence in this assay (O00481 30-513 limits assumed): as above

[6] = target: T1, Butyrophilin subfamily 3 member A1; assay: Binding affinity to butyrophilin 3A1 in human Vgamma9/Vdelta2 T-cells assessed as activation of Vgamma9/Vdelta2 T-cells by measuring levels of CD69 and CD25 at 10 uM after 18 hrs relative to control
In short: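 Human PBMC from healthy donors incubated 18 h with medium or compound (titrations up to 100 μM). Vγ9/Vδ2 T cells gated by TCR Vγ9 and Vδ2 expression. Surface CD69 and CD25 upregulation measured by flow staining and compared with medium control. n = 4–5 donors.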
Target sequence in this assay (O00481 30-513 limits assumed): as above

With `C/C(=C\CO)CO[Si](C)(C)C(C)(C)C` the Activity [1] was “inactive”.
In the case of `C/C(=C\COP(=O)(O)OP(=O)(O)O)CO`, the Activity (Homo sapiens) is reported as “inactive” and the ED50 [2] is reported as over 100000 nM.
With `C/C(=C\COP(=O)(N[C@@H](C)C(=O)OCc1ccccc1)Oc1ccccc1)CO[Si](C)(C)C(C)(C)C` (some centres not stated) the Ratio EC50 [3] was 1080, the Activity (Homo sapiens) was “inactive” and the ED50 [2] was 8510 nM. The Ratio [4] was 12900, the EC50 [1] was 0.45 nM and the Activity [5] was 50.6%.
With `O=P(O)(O)C(O)(Cn1ccnc1)P(=O)(O)O` [ZOLEDRONIC ACID] the Activity (Homo sapiens) was “inactive”, the ED50 [2] was over 100000 nM and the EC50 [1] was 487 nM. For the same compound, the Activity [6] was 39.2%.
In the case of `C/C(=C\COP(=O)(N[C@@H](C)C(=O)OC(C)C)Oc1ccccc1)CO[Si](C)(C)C(C)(C)C` (some centres not stated), the Activity (Homo sapiens) is reported as “inactive”, the ED50 [2] is reported as 83200 nM and the Ratio [4] is reported as 7830. The EC50 [1] was 10.6 nM and the Activity [5] was 31%.
`C/C(=C\COP(=O)(N[C@@H](C)C(=O)OC(C)(C)C)Oc1ccccc1)CO[Si](C)(C)C(C)(C)C` (some centres not stated) was tested, and the Activity (Homo sapiens) was “inactive”, the ED50 [2] was over 100000 nM and the EC50 [1] was 8.92 nM. For the same compound, the Activity [5] was 29.9%.
For `COC(=O)[C@H](C)NP(=O)(OC/C=C(\C)CO[Si](C)(C)C(C)(C)C)Oc1ccccc1` (some centres not stated), the Activity (Homo sapiens) was “inactive”, the ED50 [2] was 29500 nM and the Ratio [4] was 21400. For the same compound, the EC50 [1] was 1.38 nM and the Activity [5] was 39%.
